Screening data from PubChem BioAssay.
KCC2 mod: modulates chloride dependent transport by human KCC2. AID 1456. 190,000 compounds, 2.2% hits. B-score of Tl+ flux slope (higher = more flux/activation; lower = inhibition) at 10 µM. KCC2 cells, thallium flux FluoZin-2 fluorescence;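 active = thallium flux slope and its plate-corrected score both differing from the plate sample mean at a set confidence after two filtering rounds, in either direction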;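 also: slope of fluorescence scaled to starting intensity during 10 to 20 s after thallium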
KCNQ1 act: potentiators or activators of human KCNQ1 potassium channel; CHO-K1 KCNQ1, thallium flux FluxOR fluorescence; stronger effect = higher value; B-score at 10 µM; P51787; 310,000 compounds, 0.35% hits;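 active = fluorescence ratio B-score, a plate-corrected score, at least three library SD, with initial intensity B-score within 5 SD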
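Medium – assay buffer, equal DMSO in all wells · Material – CHO-K1 cell line with stable KCNQ1 potassium channel expression · Signal – kinetic FluxOR thallium fluorescence, 10-s 1-Hz baseline, 110-s post-stimulus read · Compound – single concentration per compound, DMSO matched to controls · Schedule – 37 °C overnight plating, 90-min dark dye load, 20-min compound pretreatment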
KCNK9 block: human KCNK9 channel inhibition. HEK293 KCNK9, FluxOR thallium flux fluorescence; stronger effect = lower value. B-score at 10 µM. 310,000 compounds, 1.2% hits;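 active = ratio B-score over 3 SD below the library mean, with starting fluorescence within 5 SD of its mean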;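 also: negative B-score means less thallium flux so channel inhibition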
Target sequence (Q9NPC2 whole entry, looked up): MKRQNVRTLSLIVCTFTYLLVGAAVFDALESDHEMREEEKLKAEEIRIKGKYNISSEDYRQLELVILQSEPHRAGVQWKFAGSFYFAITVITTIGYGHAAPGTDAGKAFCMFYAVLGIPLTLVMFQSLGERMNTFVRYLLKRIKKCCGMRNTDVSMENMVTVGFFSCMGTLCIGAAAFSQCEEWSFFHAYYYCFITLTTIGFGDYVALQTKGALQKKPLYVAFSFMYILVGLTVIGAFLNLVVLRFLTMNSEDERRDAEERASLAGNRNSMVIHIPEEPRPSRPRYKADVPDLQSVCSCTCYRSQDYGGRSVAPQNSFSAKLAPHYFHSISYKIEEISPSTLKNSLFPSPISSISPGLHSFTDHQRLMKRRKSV
hERG rescue: compounds protecting human hERG from proarrhythmic drug block. Q12809. CHO-hERG, FluxOR thallium flux, dofetilide IC70 present. activation (rescue from dofetilide block), less the hit threshold, % at 10 µM. 310,000 compounds, 0.51% hits;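 active = activation above the mean of controls blocked by dofetilide plus 5 SD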;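 also: thallium influx through hERG after potassium depolarization seen as dye fluorescence rise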
KCNK3 block: human KCNK3 channel inhibition, primary screen; AID 602410; 340,000 compounds, 0.84% hits; B-score at 10 µM; CHO-KCNK3 thallium flux, FluxOR fluorescence; stronger effect = lower value; O14649;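 active = B-score under library mean minus 4 SD, starting fluorescence ratio at most library mean plus 5 SD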;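 also: more negative B-score means stronger inhibition of thallium flux through KCNK3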
Target sequence (O14649 whole entry, looked up): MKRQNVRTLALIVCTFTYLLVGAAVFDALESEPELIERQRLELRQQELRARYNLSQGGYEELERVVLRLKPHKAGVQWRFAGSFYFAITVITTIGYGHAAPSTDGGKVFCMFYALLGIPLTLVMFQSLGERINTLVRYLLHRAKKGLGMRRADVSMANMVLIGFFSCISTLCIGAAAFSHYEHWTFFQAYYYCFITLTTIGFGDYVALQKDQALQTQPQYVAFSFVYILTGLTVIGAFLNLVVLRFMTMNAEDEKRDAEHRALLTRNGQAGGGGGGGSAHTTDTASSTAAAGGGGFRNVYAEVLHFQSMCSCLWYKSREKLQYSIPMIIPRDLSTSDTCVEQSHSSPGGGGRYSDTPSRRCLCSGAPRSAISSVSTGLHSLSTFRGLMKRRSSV
KCNQ1 inh: inhibitors of human KCNQ1 potassium channel. P51787. CHO-K1 KCNQ1, FluxOR thallium flux fluorescence; stronger effect = higher value. B-score at 10 µM. 310,000 compounds, 1.3% hits;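 active = compounds whose thallium flux B-score, printed positive for inhibition, exceeds three library SD while starting fluorescence stays within three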;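 also: channel opened by potassium depolarization with thallium stimulus after 20 min compound exposure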
KCC2 secondary: KCC2 (human) modulation, secondary assay. shares compounds with KCC2 mod. HEK293-KCC2, thallium flux, FluoZin2 fluorescence; stronger effect = higher value. normalised thallium flux (F/F0 slope) at 10 µM. 3,700 compounds, 15% hits. AID 1713;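 active = thallium flux slope above the same plate's solvent-only control mean plus 3 SD; inconclusive = the two replicate wells disagree; inactive = no significant difference from solvent-only control wells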
KCC2 bumet counter: thallium flux despite bumetanide block in KCC2 cells, secondary assay 3; shares compounds with KCC2 mod; HEK293-KCC2 + bumetanide/ouabain, thallium flux FluoZin2; stronger effect = higher value; normalized thallium flux at 10 µM; 3,700 compounds, 49% hits; AID 1714;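 active = thallium entry rate above the same plate's blocked-transporter control wells by more than 3 SD; inconclusive = the two repeat wells disagree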;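 also: raw slope of fluorescence over initial fluorescence between 10 and 20 s after thallium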
KCC2 secondary2: KCC2 (human) modulation, second secondary assay; normalized thallium flux at 10 µM; shares compounds with KCC2 mod; 3,700 compounds, 23% hits; HEK293-KCC2, thallium flux FluoZin2 fluorescence; actives lie on both sides; F/F0 rise rate, 10–20 s post-thallium; AID 1715;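 active = thallium flux slope more than 3 SD above or below the plate's solvent-only control mean, mostly below; inconclusive = the two repeat wells disagreed; inactive = no significant shift from solvent-only controls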
HEK counter1: counter-screen for KCC2 modulators: effect in parental HEK293 cells | 3,700 compounds, 46% hits | thallium flux FluoZin2, ouabain; baseline-ratio fluorescence slope, 10–20 s after thallium | shares compounds with KCC2 mod | thallium flux rate (normalised fluorescence) at 10 µM;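 active = thallium flux rate significantly above the same plate's solvent-only control wells, beyond their mean plus 3 SD; inconclusive = the two replicate wells gave conflicting results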
KCC2 ouabain: modulates human KCC2 on retest with ouabain; HEK293-KCC2, thallium flux FluoZin2 fluorescence; bidirectional: low = inhibitor, high = activator; AID 1717; raw Tl+ flux slope (below DMSO = inhibition, above = activation) at 10 µM; 3,700 compounds, 48% hits; shares compounds with KCC2 mod;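 active = thallium flux slope beyond 3 SD from same-plate DMSO control mean in most replicates, usually higher, sometimes lower; inconclusive = repeat tests gave conflicting results; inactive = no significant difference from controls in most replicates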;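 also: slope of initial-normalized fluorescence between seconds 10 and 20 after thallium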
HEK counter2: counter-screen for KCC2 modulators: effect in parental HEK293 cells; shares compounds with KCC2 mod; thallium flux FluoZin-2 fluorescence slope; thallium flux slope at 10 µM; 3,700 compounds, 33% hits;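 active = thallium flux slope above the same plate's solvent-control mean plus 3 SD in both duplicate wells; inconclusive = duplicate wells that disagreed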;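 also: run without ouabain in cells lacking the KCC2 cotransporter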
Hits are given with their value; – = inactive; ? = inconclusive; · = no result given. Compounds with a hit are over-represented: about 4.1% of the library has one in this group of screens.

SMILES	KCC2 mod	KCNQ1 act	KCNK9 block	hERG rescue	KCNK3 block	KCNQ1 inh	KCC2 secondary	KCC2 bumet counter	KCC2 secondary2	HEK counter1	KCC2 ouabain	HEK counter2
CCc1ccccc1NNC(=O)c1snnc1C	5.01	–	–	–	–	–	–	0.00837	–	–	–	–
COc1ccc([C@H]2CC(=O)C=C(c3ccc(Cl)c(C(F)(F)F)c3)C2)cc1OC	·	·	·	·	–	·	·	·	·	·	·	·
COc1ccc(S(=O)(=O)N2CCc3ccccc32)cc1C(=O)N(CC(C)C)C1CCS(=O)(=O)C1 (stereo not given)	·	–	–	–	–	–	·	·	·	·	·	·
N#C/C(=C\c1cccs1)C(=O)Nc1nccs1	10	–	–	–	–	–	0.012	0.019	–	0.013	?	0.012
S=c1nccc(-c2cccs2)[nH]1	–	–	–	–	–	–	·	·	·	·	·	·
CC(C)Cc1csc(NC(=O)c2ccc(Cl)cc2)c1C(=O)O	5.2	–	–	–	–	–	–	0.032	–	0.018	?	?
O=C1NC(=S)N(C(=O)c2ccc(F)cc2)/C1=C/c1ccccc1	26	–	–	–	–	–	0.021	0.082	?	0.078	0.056	0.032
O=C(CSc1ccc(F)cc1)N1CCC(c2nc3ccccc3s2)CC1	·	–	–	–	–	–	·	·	·	·	·	·
CC12CCC(C(=O)N(c3nccs3)C1=O)C2(C)C (stereo not given)	·	·	·	·	–	·	·	·	·	·	·	·
Cc1ccc(/C=C/C(=O)c2ccccc(=O)c2O)c(C)c1	68	19	–	26	–	–	0.013	0.088	0.04	0.056	0.073	0.02
Cc1ccc2nc(SCC(=O)NC3CCS(=O)(=O)C3)[nH]c2c1 (stereo not given)	·	·	·	·	–	·	·	·	·	·	·	·
Cc1ccc(C(=O)Nc2ccccc2C(=O)N2CCOCC2)cc1[N+](=O)[O-]	6.9	–	–	–	–	–	–	–	–	–	–	–
O=C(CN1C(=O)NC2(CCCCC2)C1=O)N1CCN(S(=O)(=O)c2ccc(F)c(F)c2F)CC1	·	·	·	·	–	·	·	·	·	·	·	·
Cc1ccc(CCNc2ncnc(Cl)c2N)cc1	·	·	·	·	–	·	·	·	·	·	·	·
CC(=NN1CC(=O)NC1=O)c1ccc([N+](=O)[O-])o1	·	·	·	·	–	·	·	·	·	·	·	·
COc1ccccc1NS(=O)(=O)c1cccc(C(=O)NNC(=O)C(C)NC(=O)c2ccco2)c1 (stereo not given)	·	·	·	·	–	·	·	·	·	·	·	·
COc1cc(OC)c(C2=NOC(C(=O)N3CCc4ccccc4C3)C2)cc1Cl (stereo not given)	-3.2	–	–	–	–	–	–	–	0.024	–	?	–
CC(=O)Oc1c(Cl)cc(N(C(C)=O)S(=O)(=O)c2ccccc2)c2ccccc12	·	–	–	–	–	–	·	·	·	·	·	·
C=CCNc1oc(COc2ccc(C)cc2)nc1C#N	·	–	–	–	–	–	–	–	–	–	?	–
CCCCCCCn1c(NC(=O)CC)nc2ccccc21	6.5	–	–	–	–	–	?	0.027	–	0.011	–	0.011
CCOC(=O)c1sc2c(c1C)c(=O)n(Cc1ccccc1)c(=O)n2CCN(C)C	·	–	–	–	–	–	·	·	·	·	·	·
Cc1cccc(Cc2nc3ccccc3[nH]2)c1	·	·	·	·	–	·	·	·	·	·	·	·
c1ccc2sc(SN3CCOCC3)nc2c1	2.8	–	–	–	–	–	–	0.013	–	0.011	–	?
S=c1nc[nH]c2c1sc1nc(N3CCOCC3)c3c(c12)CCCC3	67	95	–	97	–	–	0.0094	0.089	0.069	0.082	0.074	0.062
CCC(=O)N1CCc2cc(OC)c(OC)cc2C1COc1ccccc1OC (stereo not given)	-5	–	–	–	–	–	–	–	–	–	–	–
SMILES	KCC2 mod	KCNQ1 act	KCNK9 block	hERG rescue	KCNK3 block	KCNQ1 inh	KCC2 secondary	KCC2 bumet counter	KCC2 secondary2	HEK counter1	KCC2 ouabain	HEK counter2
Cc1ccc(C(=O)NC(=S)Nc2ccccc2N2CCCC2)cc1[N+](=O)[O-]	5.5	–	–	–	–	–	–	0.042	–	0.018	0.04	0.012
CC(=O)c1cc(CC=C(C)C)c(O)c(CC=C(C)C)c1O	–	–	–	–	–	–	·	·	·	·	·	·
CCCCN(CCCC)CCNC(=O)c1cn(C)c2ccc(S(=O)(=O)N3CCCC3)cc2c1=O	·	–	–	–	–	–	·	·	·	·	·	·
CCN(CC)c1ccc(S(=O)(=O)N2CCOCC2)cc1NC(=O)COC(=O)/C=C/c1ccc(C)o1	·	–	–	–	–	–	·	·	·	·	·	·
O=c1cc(/N=C/c2coc3cc(Br)ccc3c2=O)[nH]c(=S)[nH]1	9.5	–	–	–	–	–	0.014	0.045	–	0.0089	–	–
CCN(CC)c1c([N+](=O)[O-])c(=O)n(CC)c2ccccc12	-4.55	–	–	–	–	–	–	0.00308	–	0.00451	0.0166	0.00756
CCc1[nH]c(=S)c(C#N)c2c1CCCC2	16	–	–	–	–	–	–	0.014	–	0.017	?	0.014
CCc1ccc(Nc2nnc(SCc3cc(=O)n4ccsc4n3)s2)cc1	-8.5	–	–	–	–	–	–	–	0.021	–	0.011	–
COCCSc1ccccc1C(=O)Nc1ccc(Cl)cc1	–	–	–	–	–	–	·	·	·	·	·	·
O=C(O)CCn1c(SCc2ccccc2)nc2ccccc21	-4.2	–	–	–	–	–	–	–	–	–	0.015	–
CC1(C)NC(=O)N(CC(=O)Nc2ccc(-n3cnnn3)cc2)C1=O	·	·	·	·	–	·	·	·	·	·	·	·
Cc1ccc(N2CC(NC(=O)N3CCN(C(=O)c4ccco4)CC3)CC2=O)cc1 (stereo not given)	·	–	–	–	–	–	·	·	·	·	·	·
O=c1c2[nH]c3cccc(Cl)c3c2ncn1Cc1ccco1	–	–	–	–	–	–	·	·	·	·	·	·
Brc1cccc(-c2cnc3n2CCCCC3)c1	·	–	–	–	–	–	–	–	–	–	–	–
N#CCC(=O)Nc1ccc(C(=O)NCCc2c[nH]c3ccccc23)cc1	·	–	–	–	–	–	·	·	·	·	·	·
